# Where a chain is given by its changes, count along the chain named.
# Legend:
# Conditions in all cases: stereoisomer not certain
# OR5B17 (Homo sapiens) = target: T1, OR5B17 (Homo sapiens) (UniProt Q8NGF7)
# T1 sequence (whole entry): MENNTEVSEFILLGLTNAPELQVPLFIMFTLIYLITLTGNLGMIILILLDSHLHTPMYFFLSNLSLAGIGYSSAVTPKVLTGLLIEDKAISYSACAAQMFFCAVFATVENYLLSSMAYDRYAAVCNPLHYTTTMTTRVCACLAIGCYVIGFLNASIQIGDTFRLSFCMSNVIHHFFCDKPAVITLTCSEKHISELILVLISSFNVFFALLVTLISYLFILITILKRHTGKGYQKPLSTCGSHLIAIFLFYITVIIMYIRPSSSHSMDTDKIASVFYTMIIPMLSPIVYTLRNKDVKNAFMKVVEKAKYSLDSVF
# Summary of the method: (§1)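 Whether a receptor–molecule pair is responsive (active) rests on the original authors' judgment that its measured signal was statistically different from baseline. Pairs without that judgment are non-responsive (inactive). Sources used varied assay methods, commonly transient luciferase assays in mammalian cell lines.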
# OR5AR1 (Homo sapiens) = target: T2, OR5AR1 (Homo sapiens) (UniProt Q8NGP9)
# T2 sequence (whole entry): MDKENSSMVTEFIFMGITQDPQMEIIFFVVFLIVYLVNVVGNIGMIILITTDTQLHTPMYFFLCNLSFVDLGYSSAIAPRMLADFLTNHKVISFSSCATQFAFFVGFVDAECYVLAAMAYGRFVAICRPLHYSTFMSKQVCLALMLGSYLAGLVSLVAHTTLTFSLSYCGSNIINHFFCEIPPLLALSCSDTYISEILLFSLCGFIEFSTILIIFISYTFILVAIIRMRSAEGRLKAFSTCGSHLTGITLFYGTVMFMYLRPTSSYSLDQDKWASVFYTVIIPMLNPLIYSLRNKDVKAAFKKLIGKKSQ
# Summary of the method: as §1
# OR5AS1 (Homo sapiens) = target: T3, OR5AS1 (Homo sapiens) (UniProt Q8N127)
# T3 sequence (whole entry): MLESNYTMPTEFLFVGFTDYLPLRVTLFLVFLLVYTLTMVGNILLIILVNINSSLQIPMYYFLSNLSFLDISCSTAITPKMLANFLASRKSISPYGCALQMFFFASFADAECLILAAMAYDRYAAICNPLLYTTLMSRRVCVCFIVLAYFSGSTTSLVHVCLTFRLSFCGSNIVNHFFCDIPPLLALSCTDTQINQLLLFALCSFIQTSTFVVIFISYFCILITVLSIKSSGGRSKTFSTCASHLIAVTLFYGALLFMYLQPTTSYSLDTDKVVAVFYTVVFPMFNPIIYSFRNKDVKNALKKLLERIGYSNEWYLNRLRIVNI
# Summary of the method: as §1
# OR5AU1 (Homo sapiens) = target: T4, OR5AU1 (Homo sapiens) (UniProt Q8NGC0)
# T4 sequence (whole entry): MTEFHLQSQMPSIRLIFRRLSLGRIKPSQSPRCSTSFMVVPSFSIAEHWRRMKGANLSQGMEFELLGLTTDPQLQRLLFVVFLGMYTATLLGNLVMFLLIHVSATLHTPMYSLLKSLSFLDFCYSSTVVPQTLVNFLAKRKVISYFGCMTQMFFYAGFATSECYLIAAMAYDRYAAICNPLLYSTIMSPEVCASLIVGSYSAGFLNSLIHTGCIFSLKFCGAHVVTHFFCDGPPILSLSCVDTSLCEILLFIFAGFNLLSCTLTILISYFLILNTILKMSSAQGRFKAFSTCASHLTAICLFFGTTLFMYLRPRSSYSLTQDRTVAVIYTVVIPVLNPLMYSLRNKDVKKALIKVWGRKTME
# Summary of the method: as §1
# OR5B12 (Homo sapiens) = target: T5, OR5B12 (Homo sapiens) (UniProt Q96R08)
# T5 sequence (whole entry): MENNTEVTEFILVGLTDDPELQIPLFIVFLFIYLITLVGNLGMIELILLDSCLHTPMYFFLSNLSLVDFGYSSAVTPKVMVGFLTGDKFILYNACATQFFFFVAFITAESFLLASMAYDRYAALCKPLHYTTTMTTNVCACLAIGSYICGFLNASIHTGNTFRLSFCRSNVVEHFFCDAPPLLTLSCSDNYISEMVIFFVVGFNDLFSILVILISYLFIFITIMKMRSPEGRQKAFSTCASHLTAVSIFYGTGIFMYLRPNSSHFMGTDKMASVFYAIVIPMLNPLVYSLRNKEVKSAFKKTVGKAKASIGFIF
# Summary of the method: as §1
# OR5B2 (Homo sapiens) = target: T6, OR5B2 (Homo sapiens) (UniProt Q96R09)
# T6 sequence (whole entry): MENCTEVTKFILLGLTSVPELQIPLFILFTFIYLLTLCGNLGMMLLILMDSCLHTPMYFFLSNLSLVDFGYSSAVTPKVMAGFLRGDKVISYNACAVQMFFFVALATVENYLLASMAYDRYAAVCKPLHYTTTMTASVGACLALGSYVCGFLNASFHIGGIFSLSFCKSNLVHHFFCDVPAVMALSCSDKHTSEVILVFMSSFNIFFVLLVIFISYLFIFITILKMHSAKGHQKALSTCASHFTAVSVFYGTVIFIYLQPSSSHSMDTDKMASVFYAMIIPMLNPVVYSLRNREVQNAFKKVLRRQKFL
# Summary of the method: as §1
# OR5B2 E6D = tested on: T7, OR5B2 E6D
# T7 sequence (whole entry): T6 sequence (whole entry) with E6D
# Summary of the method: as §1
# OR5B21 (Homo sapiens) = target: T8, OR5B21 (Homo sapiens) (UniProt A6NL26)
# T8 sequence (whole entry): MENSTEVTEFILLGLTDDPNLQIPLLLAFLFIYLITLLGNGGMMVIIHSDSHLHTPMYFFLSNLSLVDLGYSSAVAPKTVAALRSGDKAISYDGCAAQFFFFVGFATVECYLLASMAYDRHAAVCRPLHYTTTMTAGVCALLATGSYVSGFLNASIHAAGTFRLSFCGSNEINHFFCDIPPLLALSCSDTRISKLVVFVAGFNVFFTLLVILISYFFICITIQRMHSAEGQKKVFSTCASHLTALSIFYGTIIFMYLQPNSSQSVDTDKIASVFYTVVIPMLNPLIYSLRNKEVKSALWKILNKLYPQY
# Summary of the method: as §1
# OR5B3 (Homo sapiens) = target: T9, OR5B3 (Homo sapiens) (UniProt Q8NH48)
# T9 sequence (whole entry): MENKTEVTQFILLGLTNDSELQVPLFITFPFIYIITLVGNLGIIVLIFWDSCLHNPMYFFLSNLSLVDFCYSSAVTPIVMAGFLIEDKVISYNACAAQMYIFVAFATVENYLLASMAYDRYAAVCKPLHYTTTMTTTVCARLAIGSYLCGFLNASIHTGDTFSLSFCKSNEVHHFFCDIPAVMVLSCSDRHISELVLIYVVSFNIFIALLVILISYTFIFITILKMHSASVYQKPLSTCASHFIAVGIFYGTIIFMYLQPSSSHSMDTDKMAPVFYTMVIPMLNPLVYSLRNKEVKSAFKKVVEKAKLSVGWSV
# Summary of the method: as §1
# OR5B3 I198V G247A = tested on: T10, OR5B3 I198V G247A
# T10 sequence (whole entry): T9 sequence (whole entry) with I198V, G247A
# Summary of the method: as §1
# 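Further: active if original authors judged signal statistically different from baseline.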
Compound,odorant receptor agonist call (OR5B17 (Homo sapiens)),odorant receptor agonist call (OR5AR1 (Homo sapiens)),odorant receptor agonist call (OR5AS1 (Homo sapiens)),odorant receptor agonist call (OR5AU1 (Homo sapiens)),odorant receptor agonist call (OR5B12 (Homo sapiens)),odorant receptor agonist call (OR5B2 (Homo sapiens)),odorant receptor agonist call (OR5B2 E6D),odorant receptor agonist call (OR5B21 (Homo sapiens)),odorant receptor agonist call (OR5B3 (Homo sapiens)),odorant receptor agonist call (OR5B3 I198V G247A)
CCCCCC1COCCC1OC(C)=O (stereo unspecified),inactive,,,,,,,,,
CC1=C(O)C(=O)OC1C (stereo unspecified),inactive,inactive,inactive,inactive,inactive,inactive,inactive,inactive,inactive,inactive
CC1=C(O)C(=O)C(C)O1 (stereo unspecified),inactive,inactive,inactive,inactive,inactive,inactive,inactive,inactive,inactive,inactive
CCCCC(S)C(C)CO (stereo unspecified),inactive,inactive,inactive,inactive,inactive,inactive,,inactive,inactive,
Cc1cnc(C)c(C)n1,inactive,inactive,inactive,inactive,inactive,inactive,inactive,inactive,inactive,inactive
CCCCCC(=O)C(C)C(C)=O (stereo unspecified),inactive,inactive,inactive,inactive,inactive,inactive,,inactive,inactive,
OCc1ccccc1,inactive,,,,,,,,,
CCCCCC(S)C(C)CO (stereo unspecified),inactive,inactive,inactive,inactive,inactive,inactive,,inactive,inactive,
CC(CO)CS (stereo unspecified),inactive,inactive,inactive,inactive,inactive,inactive,,inactive,inactive,
Cc1ccc(C(C)C)cc1O,inactive,,,,,,,,,
CCCCCCC=CCCC=O,inactive,inactive,inactive,inactive,inactive,inactive,inactive,inactive,inactive,inactive
CC(=O)c1c(C)c([N+](=O)[O-])c(C(C)(C)C)c([N+](=O)[O-])c1C,inactive,inactive,inactive,inactive,inactive,inactive,,inactive,inactive,
CCC1OC(=O)C(O)=C1C (stereo unspecified),inactive,inactive,inactive,inactive,inactive,inactive,inactive,inactive,inactive,inactive
CC1=NC(C)C(C)S1 (stereo unspecified),inactive,inactive,inactive,inactive,inactive,inactive,inactive,inactive,inactive,inactive
CC(CC=O)c1ccc(C(C)(C)C)cc1 (stereo unspecified),inactive,,,,,,,,,
CCC1OC(C)=C(O)C1=O (stereo unspecified),inactive,inactive,inactive,inactive,inactive,inactive,inactive,inactive,inactive,inactive
CC1CCCCCCCCCCCCC(=O)C1 (stereo unspecified),inactive,inactive,inactive,inactive,inactive,inactive,,inactive,inactive,
CCCC(S)CCOC(C)=O (stereo unspecified),inactive,inactive,inactive,inactive,inactive,inactive,inactive,inactive,inactive,inactive
CCC(S)C(C)CO (stereo unspecified),inactive,inactive,inactive,inactive,inactive,inactive,,inactive,inactive,
CCc1ccc(CC(C)(C)C=O)cc1,active,,,,,,,,,
